From ChEMBL document CHEMBL1140903, “Reactions of functionalized sulfonamides: application to lowering the lipophilicity of cytosolic phospholipase A2alpha inhibitors” (J Med Chem, 2009)

Columns and labels:
Blood = test: Inhibition of A23187-induced TBX2 release in Sprague-Dawley rat whole blood; format: functional, tissue-based
Summary of the method: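 Rat whole blood is stimulated with calcium ionophore A23187, and thromboxane B2 is the read-out (cPLA2α- and COX-1-dependent). IC50 is taken from at least two runs, each run the mean of triplicate assays.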

[1] = molecular target: T1, Cytosolic phospholipase A2 (Homo sapiens, UniProt P47712); test: Inhibition of human cytosolic PLA2alpha by GLU micelle assay
T1 sequence (P47712 whole entry): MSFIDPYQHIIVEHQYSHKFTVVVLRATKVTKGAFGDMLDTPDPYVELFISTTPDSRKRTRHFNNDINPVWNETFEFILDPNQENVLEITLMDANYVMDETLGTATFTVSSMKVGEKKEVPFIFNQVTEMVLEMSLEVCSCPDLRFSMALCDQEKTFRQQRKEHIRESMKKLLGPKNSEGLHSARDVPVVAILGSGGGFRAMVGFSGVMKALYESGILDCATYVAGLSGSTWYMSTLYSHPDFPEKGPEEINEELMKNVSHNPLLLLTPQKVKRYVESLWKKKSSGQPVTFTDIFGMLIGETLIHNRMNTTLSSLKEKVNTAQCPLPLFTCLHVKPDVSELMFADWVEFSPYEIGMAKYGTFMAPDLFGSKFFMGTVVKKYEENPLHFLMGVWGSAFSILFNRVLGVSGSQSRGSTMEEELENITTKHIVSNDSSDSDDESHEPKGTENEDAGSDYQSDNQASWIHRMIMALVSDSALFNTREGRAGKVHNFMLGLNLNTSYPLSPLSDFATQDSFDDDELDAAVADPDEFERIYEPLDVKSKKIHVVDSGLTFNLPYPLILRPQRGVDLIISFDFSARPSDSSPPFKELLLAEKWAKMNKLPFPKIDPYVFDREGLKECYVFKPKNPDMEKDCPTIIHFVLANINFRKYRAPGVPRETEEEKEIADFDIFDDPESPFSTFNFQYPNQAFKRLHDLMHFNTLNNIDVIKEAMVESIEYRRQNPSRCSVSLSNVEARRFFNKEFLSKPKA
Summary of the method: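 Purified human cPLA2α with the substrate 7-hydroxycoumarinyl-γ-linolenate (GLU), presented in micelles containing a high concentration of detergent and lipid. IC50 is taken from at least two runs, each run the mean of duplicate assays.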

Structure (SMILES)	IC50 (Blood) [nM]	IC50 [1] [nM]
COc1ccc(OC)c(SCS(=O)(=O)NCCc2c(CCOc3ccc(C(=O)O)cc3)c3cc(Cl)ccc3n2C(c2ccccc2)c2ccccc2)c1	240	330
O=C(O)c1ccc(OCCc2c(CCNS(=O)(=O)CCN3CCOCC3)n(C(c3ccccc3)c3ccccc3)c3ccc(Cl)cc23)cc1	530	390
CC1CCCC(C)N1CCS(=O)(=O)NCCc1c(CCCc2ccc(C(=O)O)cc2)c2cc(Cl)ccc2n1C(c1ccccc1)c1ccccc1 (stereo not drawn)	50	
CC(=O)N1C(C)CN(CCS(=O)(=O)NCCc2c(CCOc3ccc(C(=O)O)cc3)c3cc(Cl)ccc3n2C(c2ccccc2)c2ccccc2)CC1C (stereo not drawn)	1200	270
O=C(O)c1ccc(OCCc2c(CCNS(=O)(=O)CCN3CC4CC3CO4)n(C(c3ccccc3)c3ccccc3)c3ccc(Cl)cc23)cc1 (stereo not drawn)	400	250
O=C(O)c1ccc(OCCc2c(CCNS(=O)(=O)CSc3c(Cl)cccc3Cl)n(C(c3ccccc3)c3ccccc3)c3ccc(Cl)cc23)cc1	160	600
Cc1ccccc1SCS(=O)(=O)NCCc1c(CCOc2ccc(C(=O)O)cc2)c2cc(Cl)ccc2n1C(c1ccccc1)c1ccccc1	80	150
O=C(O)c1ccc(OCCc2c(CCNS(=O)(=O)CCN3CCCCC3)n(C(c3ccccc3)c3ccccc3)c3ccc(Cl)cc23)cc1	140	360
CC(=O)N1CCN(Cc2ccccc2CS(=O)(=O)NCCc2c(CCCc3ccc(C(=O)O)cc3)c3cc(Cl)ccc3n2C(c2ccccc2)c2ccccc2)CC1	34	6
Cc1cccc(C)c1CS(=O)(=O)NCCc1c(CCCc2ccc(C(=O)O)cc2)c2cc(Cl)ccc2n1C(c1ccccc1)c1ccccc1	30	10
C[C@@H]1CCC[C@H](C)N1CCS(=O)(=O)NCCc1c(CCOc2ccc(C(=O)O)cc2)c2cc(Cl)ccc2n1C(c1ccccc1)c1ccccc1	100	250
O=C(O)c1ccc(CCCc2c(CCNS(=O)(=O)Cc3ccccc3CN3CCOCC3)n(C(c3ccccc3)c3ccccc3)c3ccc(Cl)cc23)cc1	20	
O=C(O)c1ccc(CCCc2c(CCNS(=O)(=O)Cc3ccccc3CN3CCNCC3)n(C(c3ccccc3)c3ccccc3)c3ccc(Cl)cc23)cc1	170	13
Cc1ccccc1CS(=O)(=O)NCCc1c(CCCc2ccc(C(=O)O)cc2)c2cc(Cl)ccc2n1C(c1ccccc1)c1ccccc1	25	26
O=C(O)c1ccc(OCCc2c(CCNS(=O)(=O)CSc3ccc(Cl)cc3Cl)n(C(c3ccccc3)c3ccccc3)c3ccc(Cl)cc23)cc1	80	300
CN1CCN(Cc2ccccc2CS(=O)(=O)NCCc2c(CCCc3ccc(C(=O)O)cc3)c3cc(Cl)ccc3n2C(c2ccccc2)c2ccccc2)CC1	80	20
Cc1cc(C)n(CCS(=O)(=O)NCCc2c(CCCc3ccc(C(=O)O)cc3)c3cc(Cl)ccc3n2C(c2ccccc2)c2ccccc2)n1	110	300

Structure (SMILES)	IC50 (Blood) [nM]	IC50 [1] [nM]
C[C@@H]1COC[C@H](C)N1CCS(=O)(=O)NCCc1c(CCOc2ccc(C(=O)O)cc2)c2cc(Cl)ccc2n1C(c1ccccc1)c1ccccc1	340	450
O=C(O)c1ccc(OCCc2c(CCNS(=O)(=O)CSc3ccccc3)n(C(c3ccccc3)c3ccccc3)c3ccc(Cl)cc23)cc1	75	190
O=C(O)c1ccc(OCCc2c(CCNS(=O)(=O)CSc3ccccc3Cl)n(C(c3ccccc3)c3ccccc3)c3ccc(Cl)cc23)cc1	90	150
COC[C@@H]1CCCN1CCS(=O)(=O)NCCc1c(CCOc2ccc(C(=O)O)cc2)c2cc(Cl)ccc2n1C(c1ccccc1)c1ccccc1	330	250
O=C(O)c1ccc(OCCc2c(CCNS(=O)(=O)Cc3ccc(Cl)c(Cl)c3)n(C(c3ccccc3)c3ccccc3)c3ccc(Cl)cc23)cc1 [ECOPLADIB]	110	
O=C(O)c1ccc(OCCc2c(CCNS(=O)(=O)Cc3ccccc3)n(C(c3ccccc3)c3ccccc3)c3ccc(Cl)cc23)cc1	120	
O=C(O)c1ccc(OCCc2c(CCNS(=O)(=O)CSc3ccc(F)c(Cl)c3)n(C(c3ccccc3)c3ccccc3)c3ccc(Cl)cc23)cc1	70	170
O=Cc1ccccc1CS(=O)(=O)NCCc1c(CCCc2ccc(C(=O)O)cc2)c2cc(Cl)ccc2n1C(c1ccccc1)c1ccccc1	50	200
O=C(O)c1ccc(CCCc2c(CCNS(=O)(=O)Cc3ccccc3CO)n(C(c3ccccc3)c3ccccc3)c3ccc(Cl)cc23)cc1	28	
CCN(CC)Cc1ccccc1CS(=O)(=O)NCCc1c(CCCc2ccc(C(=O)O)cc2)c2cc(Cl)ccc2n1C(c1ccccc1)c1ccccc1	37	30
COc1ccccc1S(=O)(=O)NCCc1c(CCCc2ccc(C(=O)O)cc2)c2cc(Cl)ccc2n1C(c1ccccc1)c1ccccc1	200	100
CN(C)C1CCN(CCS(=O)(=O)NCCc2c(CCOc3ccc(C(=O)O)cc3)c3cc(Cl)ccc3n2C(c2ccccc2)c2ccccc2)C1 (stereo not drawn)	> 1250	
Cc1cccc(C)c1SCS(=O)(=O)NCCc1c(CCOc2ccc(C(=O)O)cc2)c2cc(Cl)ccc2n1C(c1ccccc1)c1ccccc1	300	330
O=C(O)c1ccc(OCCc2c(CCNS(=O)(=O)CSc3cc(Cl)cc(Cl)c3)n(C(c3ccccc3)c3ccccc3)c3ccc(Cl)cc23)cc1	140	200
CC1CN(CCS(=O)(=O)NCCc2c(CCOc3ccc(C(=O)O)cc3)c3cc(Cl)ccc3n2C(c2ccccc2)c2ccccc2)CC(C)N1 (stereo not drawn)	> 10000	
O=C(O)c1ccc(OCCc2c(CCNS(=O)(=O)CCN3CCN(c4ccccn4)CC3)n(C(c3ccccc3)c3ccccc3)c3ccc(Cl)cc23)cc1	210	290
CC(=O)N1CCN(CCS(=O)(=O)NCCc2c(CCOc3ccc(C(=O)O)cc3)c3cc(Cl)ccc3n2C(c2ccccc2)c2ccccc2)CC1	240	

More lines, now with the values ahead:

IC50 (Blood) [nM]	IC50 [1] [nM]	Structure (SMILES)
280	760	Cc1cnn(CCS(=O)(=O)NCCc2c(CCOc3ccc(C(=O)O)cc3)c3cc(Cl)ccc3n2C(c2ccccc2)c2ccccc2)c1
630	500	O=C(O)c1ccc(OCCc2c(CCNS(=O)(=O)CCc3ccccc3)n(C(c3ccccc3)c3ccccc3)c3ccc(Cl)cc23)cc1
77	220	CC1CCCN1CCS(=O)(=O)NCCc1c(CCOc2ccc(C(=O)O)cc2)c2cc(Cl)ccc2n1C(c1ccccc1)c1ccccc1 (stereo not drawn)
330	350	O=C(O)c1ccc(OCCc2c(CCNS(=O)(=O)CCN3CCCC3)n(C(c3ccccc3)c3ccccc3)c3ccc(Cl)cc23)cc1
480		CC1C(=O)NCCN1CCS(=O)(=O)NCCc1c(CCOc2ccc(C(=O)O)cc2)c2cc(Cl)ccc2n1C(c1ccccc1)c1ccccc1 (stereo not drawn)
200	500	O=C(O)c1ccc(OCCc2c(CCNS(=O)(=O)CCn3ccnn3)n(C(c3ccccc3)c3ccccc3)c3ccc(Cl)cc23)cc1
1300	350	O=C(O)c1ccc(OCCc2c(CCNS(=O)(=O)CCN3CCC(O)CC3)n(C(c3ccccc3)c3ccccc3)c3ccc(Cl)cc23)cc1
540		O=C(O)c1ccc(OCCc2c(CCNS(=O)(=O)CCn3cccn3)n(C(c3ccccc3)c3ccccc3)c3ccc(Cl)cc23)cc1
320		O=C(O)c1ccc(OCCc2c(CCNS(=O)(=O)CCN3CCSC3)n(C(c3ccccc3)c3ccccc3)c3ccc(Cl)cc23)cc1
1500	410	O=C(O)c1ccc(OCCc2c(CCNS(=O)(=O)CCn3cncn3)n(C(c3ccccc3)c3ccccc3)c3ccc(Cl)cc23)cc1
200	350	CC1CCCN(CCS(=O)(=O)NCCc2c(CCOc3ccc(C(=O)O)cc3)c3cc(Cl)ccc3n2C(c2ccccc2)c2ccccc2)C1 (stereo not drawn)
200	220	CC1CCN(CCS(=O)(=O)NCCc2c(CCOc3ccc(C(=O)O)cc3)c3cc(Cl)ccc3n2C(c2ccccc2)c2ccccc2)CC1
5800		O=C(O)c1ccc(OCCc2c(CCNS(=O)(=O)CCn3ccnc3)n(C(c3ccccc3)c3ccccc3)c3ccc(Cl)cc23)cc1
5000	750	O=C(O)c1ccc(OCCc2c(CCNS(=O)(=O)CCN3CCNC3=S)n(C(c3ccccc3)c3ccccc3)c3ccc(Cl)cc23)cc1
200	510	Cc1ccn(CCS(=O)(=O)NCCc2c(CCOc3ccc(C(=O)O)cc3)c3cc(Cl)ccc3n2C(c2ccccc2)c2ccccc2)n1
310	700	O=C(O)c1ccc(OCCc2c(CCNS(=O)(=O)CCN3CCC(O)C3)n(C(c3ccccc3)c3ccccc3)c3ccc(Cl)cc23)cc1 (stereo not drawn)
